Measured values from different studies.
Each line is one published result; the experiments were not run side by side.
Matrix: plasma

With CCc1cc(C(=O)NC)c2nccc(N3CCc4c(cc(Cn5ccnc5)cc4-c4cn(C)nc4C(F)(F)F)C3=O)c2c1 the MRT(0-inf) was 0.5 h (male CD-1 mouse; intravenous, 3 mg/kg).
For COc1nc(-c2cc(C)c(N[C@@H](C)c3cc(F)cc(F)c3)nn2)ccc1-n1cnc(C)c1, the MRT(0-t) was 3.3 h (male CD-1 mouse; intravenous, 1 mg/kg, single dose).
The MRT(0-inf) of Cc1cc(NC(=O)c2cccc3cc(-c4cccc5[nH]nc(N)c45)ccc23)ccc1F is reported as 3.54 h (male CD-1 mouse; oral, 10 mg/kg).
COc1cc(C2Oc3cc([C@H]4Oc5cc(O)cc(O)c5C(=O)[C@@H]4O)ccc3OC2CO)ccc1O (some centres unmarked) gave an MRT(0-inf) of 0.103 h (male CD-1 mouse; intravenous, 2 mg/kg).
COc1nc(-c2cc(C)c(N[C@@H](C)c3c(F)cc(F)cc3F)nn2)ccc1-n1cnc(C)c1 gave an MRT(0-t) of 5.24 h (male CD-1 mouse; oral, 5 mg/kg, single dose).
With COc1ccc2cc(CCC[18F])ccc2c1 the MRT was 0.698 h (male BALB/c mouse; intravenous).
The MRT(0-inf) of COc1ccc2nccc(N3CCc4c(cc(Cn5ccnc5)cc4-c4cn(C)nc4C(F)(F)F)C3=O)c2c1 is reported as 1.4 h (male CD-1 mouse; oral, 10 mg/kg).
With CC(C)(Nc1nc(-c2ccccn2)nc2ccccc12)c1ccccn1 the MRT(0-inf) was 1.2 h (female BALB/c mouse; intravenous, 1 mg/kg).
COc1nc(-c2cc(C)c(N[C@@H](C)c3ccc(F)cc3)nn2)ccc1-n1cnc(C)c1 gave an MRT(0-t) of 3.62 h (male CD-1 mouse; intravenous, 1 mg/kg, single dose).
CCc1cc(OC)c2nccc(N3CCc4c(cc(Cn5ccnc5)cc4-c4cn(C)nc4C(F)(F)F)C3=O)c2c1 gave an MRT(0-inf) of 0.7 h (male CD-1 mouse; intravenous, 3 mg/kg).
c1ccc(-c2nc(N3CCC(c4ccccn4)C3)c3ccccc3n2)nc1 (centres unmarked) gave an MRT(0-t) of 5.1 h (female BALB/c mouse; oral, 12.5 mg/kg).
